ChEMBL document CHEMBL3232734, “Nitric oxide (NO) releasing poly ADP-ribose polymerase 1 (PARP-1) inhibitors targeted to glutathione S-transferase P1-overexpressing cancer cells” (J Med Chem, 2014)
One block for each molecule: values may come before it. Calls of active or inactive are those of the source. No cut-off for these calls is given here.

Assays:
Mus musculus = experiment: Systemic toxicity in NCr nu/nu athymic mouse xenografted with human A549 cells assessed as body weight at 92 umol/kg, iv administered two times a week for 4 weeks (reference value: 25.0 +/-0.78 gms); assay type: organism-based; details: in vivo, 672 h
NCI-H1703 [1] = experiment: Induction of apoptosis in human NCI-H1703 cells assessed as cleaved caspase-7 level at 5 to 25 uM by immunoblot analysis; assay type: functional, cell-based; details: 5 to […] uM
[2] = target: T1, Poly [ADP-ribose] polymerase 1 (Homo sapiens, UniProt P09874); experiment: Inhibition of PARP-1 (unknown origin) assessed as incorporation of biotinylated poly ADP-ribose onto histone proteins by colorimetric analysis
A549 [3] = experiment: Retention time of the compound in human A549 cells treated with 2-(2,4-dinitrophenoxy)-1-(4-(2-fluoro-5-((4-oxo-3,4-dihydrophthalazin-1-yl)methyl)benzoyl)piperazin-1-yl)diazene oxide at 10 uM by LC/MS/MS analysis; assay type: ADME, cell-based; details: a549, 10 µM
Procedure, shortened: (§1)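 A549 cells plated in flasks overnight at 37 °C, then treated with 10 μM compound for varying times. Lysed by scraping in 10 mM HCl/acetonitrile, 5% sulfosalicylic acid added, centrifuged at 12000g for 15 min, filtered. Analyzed on a C18 column, 0.2 mL/min, H2O/acetonitrile/0.1% formic acid gradient, by Q-TOF LC/MS/MS in positive mode; extracted ion chromatograms at [M+H]+.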

[4] = In vitro antiproliferative activity against human H460 cells assessed as inhibition of cell proliferation after 72 hrs by MTT assay; assay type: functional, cell-based; details: NCI-H460, 72 h
NCI-H1792 = experiment: In vitro antiproliferative activity against human NCI-H1792 cells assessed as inhibition of cell proliferation after 72 hrs by MTT assay; assay type: functional, cell-based; details: NCI-H1792, 72 h
[5] = Prodrug activation assessed as GSH reactivity in aqueous phosphate buffer at pH 7.4 by UV-Visible spectrophotometer analysis; assay type: physicochemical
Procedure, shortened: (§2)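 UV–vis kinetics at 37 °C in 0.1 M phosphate buffer, pH 7.4, with 50 μM DTPA and 4 mM GSH, with or without 40 nM recombinant GSTP1 or GSTA1. Substrate (typically 10 μM) added after thermal equilibration. Ratios are k with enzyme over k with GSH alone.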

A549 [6] = experiment: In vitro antiproliferative activity against human A549 cells assessed as inhibition of cell proliferation after 72 hrs by MTT assay; assay type: functional, cell-based; details: A549, 72 h
[7] = In vitro antiproliferative activity against human NCI-H2023 cells assessed as inhibition of cell proliferation after 72 hrs by MTT assay; assay type: functional, cell-based; details: NCI-H2023, 72 h
NCI-H2030 = experiment: In vitro antiproliferative activity against human NCI-H2030 cells assessed as inhibition of cell proliferation after 72 hrs by MTT assay; assay type: functional, cell-based; details: NCI-H2030, 72 h
[8] = In vitro antiproliferative activity against human NCI-H1568 cells assessed as inhibition of cell proliferation after 72 hrs by MTT assay; assay type: functional, cell-based; details: NCI-H1568, 72 h
NCI-H1703 [9] = experiment: Increase in intracellular nitric oxide release in human NCI-H1703 cells at 10 uM after 30 mins by DAF-FM dye based luminescence spectrometer analysis; assay type: functional, cell-based
NCI-H2122 = experiment: In vitro antiproliferative activity against human NCI-H2122 cells assessed as inhibition of cell proliferation after 72 hrs by MTT assay; assay type: functional, cell-based; details: NCI-H2122, 72 h
NCI-H1693 = experiment: In vitro antiproliferative activity against human NCI-H1693 cells assessed as inhibition of cell proliferation after 72 hrs by MTT assay; assay type: functional, cell-based; details: NCI-H1693, 72 h
[10] = In vitro antiproliferative activity against human NCI-H1944 cells assessed as inhibition of cell proliferation after 72 hrs by MTT assay; assay type: functional, cell-based; details: NCI-H1944, 72 h
[11] = target: T1, Poly [ADP-ribose] polymerase 1; experiment: Inhibition of PARP-1 (unknown origin) assessed as incorporation of biotinylated poly ADP-ribose onto histone proteins measured without activation by GSH by colorimetric analysis
Procedure, shortened: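 Colorimetric PARP assay kit measuring biotinylated poly(ADP-ribose) incorporation onto histones, run per the manufacturer's protocol. Absorbance read at 450 nm. Inhibitor tested over 0.01 nM–1 μM, prodrug given without GSH activation. At least three experiments, each at least in triplicate.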

[12] = In vitro antiproliferative activity against human H441 cells assessed as inhibition of cell proliferation after 72 hrs by MTT assay; assay type: functional, cell-based; details: NCI-H441, 72 h
NCI-H1703 [13] = experiment: Increase in intracellular reactive oxygen/nitrogen species in human NCI-H1703 cells at 10 uM after 60 mins by DCF-DA dye based luminescence spectrometer analysis; assay type: functional, cell-based
Procedure, shortened: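 Cells in six-well plates (6 × 10^5/well) loaded with 5 μM DCF-DA in HBSS, 30 min at 37 °C, 5% CO2, then rinsed. Fresh HBSS with compound (10 μM) or DMSO control added. After 60 min cells scraped into HBSS; DCF fluorescence read at ex 488 / em 530 nm. At least three experiments, each at least in triplicate.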

[14] = In vitro antiproliferative activity against human H23 cells assessed as inhibition of cell proliferation after 72 hrs by MTT assay; assay type: functional, cell-based; details: NCI-H23, 72 h
NCI-H1355 = experiment: In vitro antiproliferative activity against human NCI-H1355 cells assessed as inhibition of cell proliferation after 72 hrs by MTT assay; assay type: functional, cell-based; details: NCI-H1355, 72 h
NCI-H1703 [15] = experiment: In vitro antiproliferative activity against human NCI-H1703 cells assessed as inhibition of cell proliferation after 72 hrs by MTT assay; assay type: functional, cell-based; details: NCI-H1703, 72 h
NCI-H322M = experiment: In vitro antiproliferative activity against human NCI-H322M cells assessed as inhibition of cell proliferation after 72 hrs by MTT assay; assay type: functional, cell-based
[16] = target: Glutathione S-transferase P (Homo sapiens, UniProt P09211); experiment: Ratio of prodrug activation in presence of GSH and recombinant GSTP1 (unknown origin) to prodrug activation in presence of GSH by UV-Visible spectrophotometry
Procedure, shortened: as §2, with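 “equilibration. Absorbance followed at 302 nm; first-order rate from an exponential fit.” for “equilibration.”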

[17] = target: T2, Glutathione S-transferase A1 (Homo sapiens, UniProt P08263); experiment: Ratio of prodrug activation in presence of GSH and recombinant GSTA1 (unknown origin) to prodrug activation in presence of GSH by UV-Visible spectrophotometry
T2 sequence (P08263 whole entry): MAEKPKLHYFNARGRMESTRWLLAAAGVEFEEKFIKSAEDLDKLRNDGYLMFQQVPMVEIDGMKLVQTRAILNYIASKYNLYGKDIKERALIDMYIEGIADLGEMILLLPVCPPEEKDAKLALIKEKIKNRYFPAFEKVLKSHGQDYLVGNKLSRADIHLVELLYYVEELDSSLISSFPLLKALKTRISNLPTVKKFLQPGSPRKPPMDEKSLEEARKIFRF
Procedure, shortened: as §2, with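 “equilibration. Absorbance followed at 302 nm; first-order rate from an exponential fit.” for “equilibration.”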

Tumour [18] = experiment: Drug metabolism in tumor of NCr nu/nu athymic mouse xenografted with human A549 cells assessed as metabolite formation at 92 umol/kg, iv administered two times a week for 4 weeks; assay type: ADME, organism-based, Neoplasm; details: in vivo, 672 h
Procedure, shortened: (§3)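 A549 cells (RPMI 1640 + 10% FBS, ≤4 passages) harvested at 70–80% confluence, 5 × 10^6 cells in PBS implanted s.c.; at ~3 mm × 3 mm tumors, mice randomized into groups of 12. Tail-vein injection at 92 μmol/kg in 20 μL DMSO, twice weekly for 4 weeks; saline or DMSO controls. Tumors caliper-measured twice weekly, volume = π/2 × L × W². Tumors resected at end, frozen, extracted for metabolite analysis by LC/MS.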

Tumour [19] = experiment: Drug uptake in tumor of NCr nu/nu athymic mouse xenografted with human A549 cells at 92 umol/kg, iv administered two times a week for 4 weeks; assay type: ADME, organism-based, Neoplasm; details: in vivo, 672 h; procedure, shortened: as §3
A549 [20] = experiment: Anticancer activity against human A549 cells xenografted in NCr nu/nu athymic mouse assessed as reduction of tumor growth at 92 umol/kg, iv administered two times a week for 4 weeks; assay type: functional, organism-based; procedure, shortened: as §3
NCI-H1703 [21] = experiment: Induction of DNA strand break damage in human NCI-H1703 cells at 5 uM after 24 hrs by comet assay; assay type: functional, cell-based
A549 [22] = experiment: Retention time of the compound in human A549 cells at 10 uM by LC/MS/MS analysis; assay type: ADME, cell-based; details: a549, 10 µM; procedure, shortened: as §1

T1 sequence (P09874 whole entry): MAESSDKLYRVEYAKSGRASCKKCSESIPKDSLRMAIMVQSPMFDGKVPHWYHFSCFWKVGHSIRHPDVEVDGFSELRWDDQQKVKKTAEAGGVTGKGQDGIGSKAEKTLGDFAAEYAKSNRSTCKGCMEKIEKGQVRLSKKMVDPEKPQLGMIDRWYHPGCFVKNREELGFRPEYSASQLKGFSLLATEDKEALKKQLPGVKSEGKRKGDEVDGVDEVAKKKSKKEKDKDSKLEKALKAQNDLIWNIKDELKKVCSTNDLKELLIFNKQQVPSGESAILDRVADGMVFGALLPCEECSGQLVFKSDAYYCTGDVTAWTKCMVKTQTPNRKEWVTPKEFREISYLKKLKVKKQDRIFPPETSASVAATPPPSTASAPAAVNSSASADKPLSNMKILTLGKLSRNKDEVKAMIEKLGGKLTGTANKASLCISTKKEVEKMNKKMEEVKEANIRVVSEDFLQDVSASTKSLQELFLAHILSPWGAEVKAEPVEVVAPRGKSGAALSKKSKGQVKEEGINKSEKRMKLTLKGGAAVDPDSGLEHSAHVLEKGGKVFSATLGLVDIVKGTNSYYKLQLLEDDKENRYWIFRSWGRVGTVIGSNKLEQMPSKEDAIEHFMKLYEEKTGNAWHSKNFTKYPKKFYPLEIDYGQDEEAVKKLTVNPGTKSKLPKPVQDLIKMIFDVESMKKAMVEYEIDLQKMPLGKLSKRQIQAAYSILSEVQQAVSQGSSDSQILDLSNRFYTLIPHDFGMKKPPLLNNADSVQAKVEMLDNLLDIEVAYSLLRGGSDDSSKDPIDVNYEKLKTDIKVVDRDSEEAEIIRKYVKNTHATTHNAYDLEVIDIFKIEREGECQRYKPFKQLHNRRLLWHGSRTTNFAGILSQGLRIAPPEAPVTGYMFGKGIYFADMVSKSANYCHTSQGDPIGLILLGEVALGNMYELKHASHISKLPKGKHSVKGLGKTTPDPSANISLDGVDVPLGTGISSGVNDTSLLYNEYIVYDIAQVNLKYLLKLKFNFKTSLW
Sequence of Glutathione S-transferase P (P09211 whole entry): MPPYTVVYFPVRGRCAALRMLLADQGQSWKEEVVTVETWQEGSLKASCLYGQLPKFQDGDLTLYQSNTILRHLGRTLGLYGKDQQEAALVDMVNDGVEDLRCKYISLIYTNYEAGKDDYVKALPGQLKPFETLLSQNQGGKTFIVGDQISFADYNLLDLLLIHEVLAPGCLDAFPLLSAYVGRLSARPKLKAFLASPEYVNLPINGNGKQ

SMILES: O=C(c1cc(Cc2n[nH]c(=O)c3ccccc23)ccc1F)N1CCN(C(=O)C2CC2)CC1 [OLAPARIB]
Activity (Mus musculus): 25.6 g
Activity (NCI-H1703 [1]): inactive

IC50 [2]: 0.0305 µM
SMILES: O=C(c1cccc(Cc2n[nH]c(=O)c3ccccc23)c1)N1CCNCC1

SMILES: N[C@@H](CCC(=O)N[C@@H](CSc1ccc([N+](=O)[O-])cc1[N+](=O)[O-])C(=O)NCC(=O)O)C(=O)O
Retention_time (A549 [3]): 13.8 min

IC50 [2]: 0.0069 µM
Retention_time (A549 [3]): 11.9 min
SMILES: O=C(c1cc(Cc2n[nH]c(=O)c3ccccc23)ccc1F)N1CCNCC1

IC50 (NCI-H1792): 14 µM
t1/2 [5]: 11.2 min
IC50 (A549 [6]): 16.8 µM
IC50 (NCI-H2030): 13.8 µM
IC50 (NCI-H2122): 11.2 µM
IC50 (NCI-H1693): 5.3 µM
IC50 [11]: 0.123 µM
IC50 (NCI-H1355): 11.4 µM
IC50 (NCI-H1703 [15]): 6.8 µM
IC50 (NCI-H322M): 9 µM
SMILES: O=C(c1cccc(Cc2n[nH]c(=O)c3ccccc23)c1)N1CCN(/[N+]([O-])=N/Oc2ccc([N+](=O)[O-])cc2[N+](=O)[O-])CC1
IC50 [4]: 13.8 µM
IC50 [7]: 19.4 µM
IC50 [8]: 6.5 µM
Activity (NCI-H1703 [9]): Active
IC50 [10]: 14 µM
IC50 [12]: 8.1 µM
Activity (NCI-H1703 [13]): Active
IC50 [14]: 7.5 µM

SMILES: CNc1ccc(C(=O)Oc2cc(O/N=[N+](\[O-])N(C)C)c([N+](=O)[O-])cc2[N+](=O)[O-])cc1
t1/2 [5]: 2 min
Ratio [16]: 5.4
Ratio [17]: 3.7

SMILES: O=C(c1cc(Cc2n[nH]c(=O)c3ccccc23)ccc1F)N1CCN(/[N+]([O-])=N/Oc2ccc([N+](=O)[O-])cc2[N+](=O)[O-])CC1
IC50 [4]: 16.4 µM
IC50 (NCI-H1792): 12.7 µM
Drug metabolism (Tumour [18]): metabolite_detected
t1/2 [5]: 11.6 min
IC50 (A549 [6]): 13.5 µM
IC50 [7]: 15 µM
Ratio [16]: 10.6
IC50 (NCI-H2030): 9.2 µM
IC50 [8]: 3 µM
Activity (NCI-H1703 [9]): Active
IC50 (NCI-H2122): 7.5 µM
IC50 (NCI-H1693): 5.4 µM
IC50 [10]: 10.5 µM
IC50 [11]: 0.058 µM
IC50 [12]: 4.5 µM
Activity (NCI-H1703 [13]): Active
Activity (Mus musculus): 27.7 g
Drug uptake (Tumour [19]): Active
IC50 [14]: 8.4 µM
growth inhibition (GI) (A549 [20]): Active
Ratio [17]: 20.4
Activity (NCI-H1703 [21]): Active
Activity (NCI-H1703 [1]): Active
IC50 (NCI-H1703 [15]): 4.3 µM
Retention_time (A549 [22]): 18.2 min
IC50 (NCI-H322M): 7.9 µM
